# Measurements pooled from the literature.
# ADRA1A: Alpha-1A adrenergic receptor (ADRA1A, Homo sapiens, UniProt P35348)
# MAL12: Alpha-glucosidase MAL12 (MAL12, Saccharomyces cerevisiae S288c, UniProt P53341)
# MAP3K7: Mitogen-activated protein kinase kinase kinase 7 (MAP3K7, Homo sapiens, UniProt O43318)
Structure (SMILES),target,read-out,action,method,concentration,quantity,result
COc1cc2c3c(c1OC)-c1c(OC)ccc(-c4ccc(C#N)cc4)c1CC3N(C)CC2 (stereo not shown),ADRA1A,ligand displacement,,radioligand,10 µM,inhibition,83%
O=c1c(O)c(-c2ccc(O)cc2)oc2cc(O)cc(O)c12,MAL12,enzyme activity,inhibitor,absorbance,50 µM,inhibition,39.8%
C#Cc1cc(-c2cc(Nc3nc(N[C@@H](C)c4ccc(F)cn4)ncc3Cl)n[nH]2)ccc1C=O,"Mitotic checkpoint serine/threonine-protein kinase BUB1 (BUB1, Homo sapiens, UniProt O43683)",enzyme activity,inhibitor,,0.2 µM,inhibition,35%
CCCCC(=O)Nc1ccc(-c2ccc3ncn(CCC)c(=O)c3c2)cn1,"Serine/threonine-protein kinase tousled-like 2 (TLK2, Homo sapiens, UniProt Q86UE8)",binding,,competition with immobilised ligand,0.5 µM,remaining binding,87%
C1=C/COCc2cc(ccc2OCCN2CCCC2)Nc2nccc(n2)-c2cccc(c2)COC/1,"Tyrosine-protein kinase Lyn (LYN, Homo sapiens, UniProt P07948)",binding,,,0.1 µM,remaining binding,88%
O=C1C[C@@H](c2ccc(O)cc2)Oc2cc(O)cc(O)c21,MAL12,enzyme activity,inhibitor,absorbance,50 µM,inhibition,26.5%
CC(=O)ON=C1C=CC(=C(C#N)c2ccccc2)C=C1,"Glycogen synthase kinase 3 (Plasmodium falciparum, UniProt O77344)",enzyme activity,inhibitor,ADP detection,20 µM,activity vs control,89%
CNC(=O)c1ccccc1Nc1nc(Nc2ccc(CO)nc2)ncc1Cl,MAP3K7,enzyme activity,inhibitor,,1 µM,remaining activity,64.9%
O=c1cc(-c2ccc(O)c(O)c2)oc2c(Br)c(O)c(Br)c(O)c12,MAL12,enzyme activity,inhibitor,absorbance,50 µM,inhibition,95.1%
C#Cc1cnc(Nc2ccc(CO)nc2)nc1Nc1ccccc1S(C)(=O)=NC#N (stereo not shown),MAP3K7,enzyme activity,inhibitor,,1 µM,remaining activity,50.4%
COc1cc2c3c(c1OC)-c1c(OC)ccc(O)c1CC3N(C)CC2 (stereo not shown),ADRA1A,ligand displacement,,radioligand,10 µM,inhibition,9%
CNC(=O)c1ccccc1Nc1nc(Nc2ccc(CO)cc2)ncc1Cl,MAP3K7,enzyme activity,inhibitor,,1 µM,remaining activity,42.9%
COc1ccc2oc(-c3ccc4nc(N)oc4c3)c/c(=N\c3ccccc3NC(=O)CCN)c2c1,"Bone morphogenetic protein receptor type-1B (BMPR1B, Homo sapiens, UniProt O00238)",binding,,,1 µM,remaining binding,99%
